{"source": "ChEMBL document CHEMBL4811272", "about": "“A new sulfated triterpene glycoside from the sea cucumber Colochirus quadrangularis, and evaluation of its antifungal, antitumor and immunomodulatory activities” (Bioorg Med Chem, 2021)", "key": {"[1]": {"tested_on": "H22", "assay": "Antitumor activity against mouse H22 cells implanted in KM mouse assessed as tumor growth inhibition at 5 mg/kg, IG administered everyday for 7 days relative to control", "assay_type": "functional", "conditions": "H22, po, 168 h, time 7 day, read-out: TGI", "summary_of_the_method": "(§1)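 S-180 or H22 cells, about 2.5 × 10⁶ per mouse, injected s.c. in the right axilla of wild-type KM mice. Randomized after 24 h and dosed intragastrically for 7 days; sacrificed 24 h after the last dose. TGI = (W_C − W_T)/W_C × 100% from average tumor weight. n = 8; one-way ANOVA vs vehicle.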"}, "[2]": {"tested_on": "Bel-7402", "assay": "Cytotoxicity against human Bel-7402 cells assessed as reduction in cell viability by sulforhodamine B assay", "assay_type": "functional, cell-based", "summary_of_the_method": "(§2)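 Cells were kept in RPMI-1640 with 10% FBS, 2 mM L-glutamine, 50 μM β-mercaptoethanol and penicillin/streptomycin, at 37 °C in 5% CO2. SRB assay used 100, 10, 1, 0.1 and 0.01 μM, each in triplicate. Percent inhibition was calculated against solvent control OD. IC50 came from Logit curve fitting and is the mean of three independent experiments.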"}, "[3]": {"tested_on": "Candida parapsilosis", "assay": "Antifungal activity against clinical strain Candida parapsilosis by microplate reader assay", "assay_type": "functional", "conditions": "Lodderomyces parapsilosis", "summary_of_the_method": "(§3)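 Broth microdilution read by optical density at 630 nm. MIC80 is the first well with about 80% less growth than the drug-free well. Each concentration was run in three replicate wells, and values are means of three independent experiments.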"}, "[4]": {"tested_on": "H22", "assay": "Antitumor activity against mouse H22 cells implanted in KM mouse assessed as tumor growth inhibition at 50 mg/kg, IG administered everyday for 7 days relative to control", "assay_type": "functional", "conditions": "H22, po, 168 h, time 7 day, read-out: TGI", "summary_of_the_method": "as §1"}, "[5]": {"tested_on": "HCT-116", "assay": "Induction of apoptosis in human HCT-116 cells assessed as apoptotic nuclei cells measured upto 2 times of IC50 concentration for 24 hrs by Hoechst staining method", "assay_type": "functional, cell-based", "summary_of_the_method": "(§4)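 HCT-116 cells treated with vehicle or three compound concentrations, then stained with Hoechst 33258. Nuclei examined by inverted fluorescence microscopy at ×400 in five random fields. Apoptotic cells expressed as % of cells counted. n = 3; ANOVA vs vehicle.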"}, "[6]": {"tested_on": "HCT-116", "assay": "Induction of apoptosis in human HCT-116 cells assessed as apoptosis associated morphological changes measured upto 2 times of IC50 concentration for 24 hrs by Hoechst staining method", "assay_type": "functional, cell-based", "summary_of_the_method": "as §4"}, "[7]": {"target": "Platelet-derived growth factor receptor beta (Mus musculus, UniProt P05622)", "sequence (P05622 whole entry)": "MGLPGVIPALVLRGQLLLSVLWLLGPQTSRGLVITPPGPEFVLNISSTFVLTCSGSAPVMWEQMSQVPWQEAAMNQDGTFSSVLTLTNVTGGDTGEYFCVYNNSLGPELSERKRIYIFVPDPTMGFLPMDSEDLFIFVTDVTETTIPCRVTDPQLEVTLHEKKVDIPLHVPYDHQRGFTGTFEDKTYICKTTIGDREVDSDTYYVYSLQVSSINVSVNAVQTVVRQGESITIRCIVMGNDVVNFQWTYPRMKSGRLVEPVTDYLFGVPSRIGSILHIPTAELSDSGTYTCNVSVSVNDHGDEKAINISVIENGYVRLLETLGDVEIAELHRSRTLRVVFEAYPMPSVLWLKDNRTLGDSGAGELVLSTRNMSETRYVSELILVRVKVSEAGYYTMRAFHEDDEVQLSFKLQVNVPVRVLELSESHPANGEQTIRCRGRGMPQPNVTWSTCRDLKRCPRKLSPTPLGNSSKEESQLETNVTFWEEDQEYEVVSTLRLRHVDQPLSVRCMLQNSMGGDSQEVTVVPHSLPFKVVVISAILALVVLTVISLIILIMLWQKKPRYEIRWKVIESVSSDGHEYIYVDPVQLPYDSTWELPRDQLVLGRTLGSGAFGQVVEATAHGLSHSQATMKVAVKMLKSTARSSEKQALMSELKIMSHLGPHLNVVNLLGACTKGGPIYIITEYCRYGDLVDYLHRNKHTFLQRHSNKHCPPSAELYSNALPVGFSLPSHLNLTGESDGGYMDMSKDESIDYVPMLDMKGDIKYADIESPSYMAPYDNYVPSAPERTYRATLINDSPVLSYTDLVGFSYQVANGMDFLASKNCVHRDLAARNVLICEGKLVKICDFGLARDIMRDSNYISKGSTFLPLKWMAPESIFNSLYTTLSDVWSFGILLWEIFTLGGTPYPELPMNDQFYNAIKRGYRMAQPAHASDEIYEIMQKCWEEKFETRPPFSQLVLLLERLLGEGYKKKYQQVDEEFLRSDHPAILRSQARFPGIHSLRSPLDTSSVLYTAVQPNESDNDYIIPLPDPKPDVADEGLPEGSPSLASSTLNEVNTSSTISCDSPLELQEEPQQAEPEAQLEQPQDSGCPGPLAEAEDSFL", "assay": "Inhibition of PDGFRbeta in mouse NIH/3T3 cells assessed as reduction of PDGF-BB-stimulated phosphorylation", "assay_type": "cell-based", "summary_of_the_method": "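NIH/3T3 fibroblasts transfected to overexpress VEGFR-2 or PDGFR-β, starved 24 h, then given compound. Stimulation: VEGF 500 ng/mL for VEGFR-2 cells, PDGF-BB 150 ng/mL for PDGFR-β cells. Cells fixed in 4% paraformaldehyde and probed with PY-99 anti-phosphotyrosine, secondary IgG and HRP-avidin. OD 405 nm read after ABTS; IC50 from three independent experiments.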"}, "[8]": {"tested_on": "Bel-7402", "assay": "Antitumor activity against human Bel-7402 cells implanted in BALB/c-nu mouse assessed as T/C ratio at 5 mg/kg, IG administered everyday for 7 days relative to control", "assay_type": "functional", "conditions": "time 7 day"}, "[9]": {"tested_on": "MCF7", "assay": "Cytotoxicity against human MCF7 cells assessed as reduction in cell viability by sulforhodamine B assay", "assay_type": "functional, cell-based", "summary_of_the_method": "as §2"}, "[10]": {"tested_on": "Bel-7402", "assay": "Antitumor activity against human Bel-7402 cells implanted in BALB/c-nu mouse assessed as T/C ratio at 100 mg/kg, IG administered everyday for 7 days relative to control", "assay_type": "functional", "conditions": "time 7 day"}, "[11]": {"tested_on": "MKN-28", "assay": "Cytotoxicity against human MKN-28 cells assessed as reduction in cell viability by sulforhodamine B assay", "assay_type": "functional, cell-based", "summary_of_the_method": "as §2"}, "[12]": {"tested_on": "SPC-A4", "assay": "Cytotoxicity against human SPC-A4 cells assessed as reduction in cell viability by sulforhodamine B assay", "assay_type": "functional, cell-based", "summary_of_the_method": "as §2"}, "[13]": {"tested_on": "Candida tropicalis", "assay": "Antifungal activity against clinical strain Candida tropicalis by microplate reader assay", "assay_type": "functional", "summary_of_the_method": "as §3"}, "[14]": {"tested_on": "A549", "assay": "Cytotoxicity against human A549 cells assessed as reduction in cell viability by sulforhodamine B assay", "assay_type": "functional, cell-based", "summary_of_the_method": "as §2"}, "[15]": {"tested_on": "HMEC-1", "assay": "Antiproliferative activity against human HMEC-1 cells assessed as inhibition of proliferation by SRB method", "assay_type": "functional, cell-based", "summary_of_the_method": "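HMEC-1 endothelial cells seeded and exposed to compound. Proliferation read by SRB and migration by Transwell. IC50 calculated from three independent experiments.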"}, "[16]": {"tested_on": "HCT-116", "assay": "Induction of apoptosis in human HCT-116 cells assessed as decrease in viable cells measured upto 2 times of IC50 concentration by annexin V staining based flow cytometry analysis", "assay_type": "functional, cell-based", "summary_of_the_method": "(§5)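 HCT-116 cells treated with vehicle or three compound concentrations, collected, and stained with Annexin V-FITC and propidium iodide in the dark at 4 °C. Flow cytometry quadrants: Q4 live, Q3 early apoptotic, Q2 late apoptotic, Q1 necrotic. n = 3; ANOVA vs vehicle.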"}, "[17]": {"tested_on": "CCRF S-180", "assay": "Antitumor activity against mouse S-180 cells implanted in KM mouse assessed as tumor growth inhibition at 50 mg/kg, IG administered everyday for 7 days relative to control", "assay_type": "functional", "conditions": "CCRF S-180, po, 168 h, time 7 day, read-out: TGI", "summary_of_the_method": "as §1"}, "[18]": {"tested_on": "HCT-116", "assay": "Induction of apoptosis in human HCT-116 cells assessed as increase in late apoptotic cells measured upto 2 times of IC50 concentration by annexin V staining based flow cytometry analysis", "assay_type": "functional, cell-based", "summary_of_the_method": "as §5"}, "[19]": {"tested_on": "HCT-116", "assay": "Induction of apoptosis in human HCT-116 cells assessed as increase in early apoptotic cells measured upto 2 times of IC50 concentration by annexin V staining based flow cytometry analysis", "assay_type": "functional, cell-based", "summary_of_the_method": "as §5"}, "[20]": {"tested_on": "H22", "assay": "Antitumor activity against mouse H22 cells implanted in KM mouse assessed as tumor growth inhibition at 0.5 mg/kg, IG administered everyday for 7 days relative to control", "assay_type": "functional", "conditions": "H22, po, 168 h, time 7 day, read-out: TGI", "summary_of_the_method": "as §1"}, "[21]": {"tested_on": "Cryptococcus neoformans", "assay": "Antifungal activity against Cryptococcus neoformans ATCC 32609 by microplate reader assay", "assay_type": "functional", "conditions": "ATTCC32609", "summary_of_the_method": "as §3"}, "[22]": {"tested_on": "CCRF S-180", "assay": "Antitumor activity against mouse S-180 cells implanted in KM mouse assessed as tumor growth inhibition at 5 mg/kg, IG administered everyday for 7 days relative to control", "assay_type": "functional", "conditions": "CCRF S-180, po, 168 h, time 7 day, read-out: TGI", "summary_of_the_method": "as §1"}, "[23]": {"tested_on": "Mus musculus", "assay": "Immunomodulatory activity in cyclophosphamide-immunosuppressed KM mouse assessed as improved spleen index in at 50 to 500 mg/kg, IG once daily measured after 14 days", "assay_type": "functional, organism-based", "conditions": "dose 50-500 mg/kg, time 14.0 day", "summary_of_the_method": "(§6)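 KM mice dosed intragastrically at 5, 50 or 500 mg/kg; vehicle 0.5% CMC-Na. After five doses, immunized i.p. with 0.2 mL 20% rabbit erythrocytes, and dosing continued for 8 days. CTX 30 mg/kg i.p. on days 2, 4 and 6 after immunization. 1 h after the last dose, spleen and thymus weighed; index in g/kg. n = 8.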"}, "[24]": {"assay": "Inhibition of angiogenesis in human HMEC-1 cells assessed as tube formation by matrigel-based assay", "assay_type": "functional, cell-based", "summary_of_the_method": "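HMEC-1 cells seeded onto solidified Matrigel and exposed to compound, then cultured. Total tube length measured and used to calculate IC50. Three independent experiments.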"}, "[25]": {"tested_on": "Mus musculus", "assay": "Immunomodulatory activity in cyclophosphamide-immunosuppressed KM mouse assessed as improved thymus index in at 50 to 500 mg/kg, IG once daily measured after 14 days", "assay_type": "functional, organism-based", "conditions": "dose 50-500 mg/kg, time 14.0 day", "summary_of_the_method": "as §6"}, "[26]": {"tested_on": "Bel-7402", "assay": "Antitumor activity against human Bel-7402 cells implanted in BALB/c-nu mouse assessed as T/C ratio at 500 mg/kg, IG administered everyday for 7 days relative to control", "assay_type": "functional", "conditions": "time 7 day"}}, "note": "Calls of active or inactive are those of the source. The rule behind the calls is not given here.", "data": [{"smiles": "C=C(C)CCC[C@]1(C)OC(=O)[C@]23CC[C@@H]4C(=CCC5C(C)(C)[C@@H](O[C@@H]6OC[C@@H](OS(=O)(=O)[O-])[C@H](O)[C@H]6O[C@@H]6O[C@H](C)[C@@H](O[C@@H]7OC[C@@H](O)[C@H](O[C@@H]8O[C@H](CO)[C@@H](O)[C@H](OC)[C@H]8O)[C@H]7O)[C@H](O)[C@H]6O)CC[C@@]54C)[C@]2(C)C[C@H](OC(C)=O)[C@@H]31.[Na+]", "note": "(stereo partly specified)", "values": [{"measurement": "inhibition in vivo at 5 mg/kg", "setting": "[1]", "result": 40.1, "unit": "%"}, {"measurement": "IC50", "setting": "[2]", "result": 1450, "unit": "nM"}, {"measurement": "MIC80", "setting": "[3]", "result": 4, "unit": "µg/mL"}, {"measurement": "inhibition in vivo at 50 mg/kg", "setting": "[4]", "result": 43.3, "unit": "%"}, {"measurement": "Activity", "setting": "[5]", "result": "Active"}, {"measurement": "Activity", "setting": "[6]", "result": "Active"}, {"measurement": "IC50", "setting": "[7]", "result": 4800, "unit": "nM"}, {"measurement": "T/C", "setting": "[8]", "result": 45, "unit": "%"}, {"measurement": "IC50", "setting": "[9]", "result": 2030, "unit": "nM"}, {"measurement": "T/C", "setting": "[10]", "result": 20, "unit": "%"}, {"measurement": "IC50", "setting": "[11]", "result": 1830, "unit": "nM"}, {"measurement": "IC50", "setting": "[12]", "result": 1500, "unit": "nM"}, {"measurement": "MIC80", "setting": "[13]", "result": 8, "unit": "µg/mL"}, {"measurement": "IC50", "setting": "[14]", "result": 1270, "unit": "nM"}, {"measurement": "IC50", "setting": "[15]", "result": 1600, "unit": "nM"}, {"measurement": "Activity", "setting": "[16]", "result": "inactive"}, {"measurement": "inhibition in vivo at 50 mg/kg", "setting": "[17]", "result": 55.5, "unit": "%"}, {"measurement": "Activity", "setting": "[18]", "result": "Active"}, {"measurement": "Activity", "setting": "[19]", "result": "Active"}, {"measurement": "inhibition in vivo at 0.5 mg/kg", "setting": "[20]", "result": 22.1, "unit": "%"}, {"measurement": "MIC80", "setting": "[21]", "result": 16, "unit": "µg/mL"}, {"measurement": "inhibition in vivo at 5 mg/kg", "setting": "[22]", "result": 44.2, "unit": "%"}, {"measurement": "Activity", "setting": "[23]", "result": "Active"}, {"measurement": "IC50", "setting": "[24]", "result": 60, "unit": "nM"}, {"measurement": "Activity", "setting": "[25]", "result": "Active"}, {"measurement": "T/C", "setting": "[26]", "result": 32, "unit": "%"}]}]}
